From the M2OR odorant receptor database

Biological target: T1, UniProt Q924H8
T1 sequence (whole entry): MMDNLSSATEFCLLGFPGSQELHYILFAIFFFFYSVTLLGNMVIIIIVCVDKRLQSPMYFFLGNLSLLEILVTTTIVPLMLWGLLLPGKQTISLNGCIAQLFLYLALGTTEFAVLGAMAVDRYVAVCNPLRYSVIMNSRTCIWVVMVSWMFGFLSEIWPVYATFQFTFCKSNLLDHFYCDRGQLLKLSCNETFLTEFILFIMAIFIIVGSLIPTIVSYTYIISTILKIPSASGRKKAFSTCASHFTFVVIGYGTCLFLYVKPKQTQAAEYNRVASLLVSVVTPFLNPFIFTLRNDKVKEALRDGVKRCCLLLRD
Conditions: stereoisomer not certain
Summary of the method: (§1)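 Each receptor–molecule pair is labelled responsive or non-responsive (inactive) according to whether the original authors judged the measured signal statistically different from baseline. The data were taken from the main text and supplementary material of published papers and checked for typos and inconsistencies. Assay methods differed by source, with transient luciferase assays in mammalian cell lines being common.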
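Also: active if original authors judged signal statistically different from baseline.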

| SMILES | odorant receptor agonist call |
| --- | --- |
| CCCCCCCCCO | inactive |
| CCCCC(C)=O | inactive |
| CCSCC | inactive |
| CCOC(=O)C(C)C | inactive |
| O=C(O)C1CCC1 | inactive |
| CCCCCCCCC(=O)O | inactive |
| CC(=O)OCC=C(C)C | inactive |
| CCCCCC(=O)CC | inactive |
| O=C([O-])CCCCCCCC(=O)[O-].[H+].[H+] | inactive |
| CCC=CCCC=CC=O | inactive |
| CCCCCCCCCC(=O)[O-].[H+] | inactive |
| CCCCCCCCS | inactive |
| CCCCCC(C)O (stereo unspecified) | inactive |
| O=C([O-])CCCCCCC(=O)[O-].[H+].[H+] | inactive |
| C=CC(=C)CCC=C(C)C | inactive |
| C=CCOC(=O)CCCCCC | inactive |
| C1CCOCC1 | inactive |
| CC(=O)C1(C)CC2=C(CCCC2(C)C)CC1C (stereo unspecified) | inactive |

| SMILES | odorant receptor agonist call |
| --- | --- |
| CCOC(=O)CC(C)C | inactive |
| CCCCCOC(=O)CC | inactive |
| CCCCCCO | inactive |
| O=C(O)CCCCCCCCC(=O)O | inactive |
| CCCCCCCCO | inactive |
| CCCCCCCCCCO | inactive |
| CCC(=O)C(=O)CC | inactive |
| CCCCC=O | inactive |
| CCCCCC(C=O)=Cc1ccccc1 | inactive |
| CCCCCCCO | inactive |
| O=C1Cc2ccccc2O1 | inactive |
| CCCCC(=O)O | inactive |
| CCCCCC=O | inactive |
| CCc1nccnc1CC | inactive |
| O=C(c1ccccc1)c1ccccc1 | inactive |
| C=C(CC)CCCC(C)(C)O | inactive |
| CCSSCC | inactive |
| O=C(O)CCCCCBr | inactive |

Biological target: T2, UniProt Q924X8
T2 sequence (whole entry): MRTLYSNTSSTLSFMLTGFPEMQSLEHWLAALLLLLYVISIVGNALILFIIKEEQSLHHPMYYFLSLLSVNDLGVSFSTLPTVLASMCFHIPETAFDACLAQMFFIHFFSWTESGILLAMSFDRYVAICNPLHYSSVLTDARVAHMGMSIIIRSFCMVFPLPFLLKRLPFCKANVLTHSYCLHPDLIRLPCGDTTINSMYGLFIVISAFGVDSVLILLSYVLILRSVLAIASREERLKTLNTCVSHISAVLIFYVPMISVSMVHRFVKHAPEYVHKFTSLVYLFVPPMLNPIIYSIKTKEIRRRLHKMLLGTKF
Conditions: stereoisomer not certain
Summary of the method: as §1

| SMILES | odorant receptor agonist call |
| --- | --- |
| CCCCCCCCCO | inactive |
| CCCCCCCCC(=O)O | inactive |
| O=C([O-])CCCCCCCC(=O)[O-].[H+].[H+] | active |
| O=C([O-])CCCCCCC(=O)[O-].[H+].[H+] | active |
| CCCCCCO | inactive |
| CCCCCCCCO | inactive |
| CCCCCCCO | inactive |
| CCCCC(=O)O | inactive |
| O=C(O)CCCCCBr | active |

Biological target: T3, UniProt Q99NH4
T3 sequence (whole entry): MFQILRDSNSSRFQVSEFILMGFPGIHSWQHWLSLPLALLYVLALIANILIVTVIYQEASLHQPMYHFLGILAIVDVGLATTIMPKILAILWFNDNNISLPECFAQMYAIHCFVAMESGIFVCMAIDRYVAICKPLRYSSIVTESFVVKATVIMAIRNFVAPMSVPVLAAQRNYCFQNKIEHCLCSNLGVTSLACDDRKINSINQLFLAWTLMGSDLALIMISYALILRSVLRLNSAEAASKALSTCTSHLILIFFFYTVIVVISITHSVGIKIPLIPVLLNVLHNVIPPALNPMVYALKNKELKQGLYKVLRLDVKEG
Conditions: stereoisomer not certain
Summary of the method: as §1

| SMILES | odorant receptor agonist call |
| --- | --- |
| CCCCCCCCC(=O)O | active |
| O=C([O-])CCCCCCCC(=O)[O-].[H+].[H+] | inactive |
| CCCCCCCCCC(=O)[O-].[H+] | inactive |
| O=C([O-])CCCCCCC(=O)[O-].[H+].[H+] | inactive |
| CCCCCCO | inactive |
| O=C(O)CCCCCCCCC(=O)O | inactive |
| CCCCCCCCCCO | inactive |
| CCCCC=O | inactive |
| CCCCCCCO | inactive |
| CCCCC(=O)O | inactive |
| CCCCCC=O | inactive |
| O=C(O)CCCCCBr | inactive |

Biological target: T4, UniProt Q9EPN9
T4 sequence (whole entry): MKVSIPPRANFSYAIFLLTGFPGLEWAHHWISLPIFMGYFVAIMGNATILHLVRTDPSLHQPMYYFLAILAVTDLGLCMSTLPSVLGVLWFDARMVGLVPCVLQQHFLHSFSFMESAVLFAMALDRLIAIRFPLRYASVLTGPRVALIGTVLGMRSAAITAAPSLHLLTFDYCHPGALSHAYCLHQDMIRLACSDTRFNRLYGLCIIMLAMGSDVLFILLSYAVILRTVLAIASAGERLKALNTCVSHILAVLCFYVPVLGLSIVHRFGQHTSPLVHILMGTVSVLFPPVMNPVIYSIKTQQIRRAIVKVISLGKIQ
Conditions: stereoisomer not certain
Summary of the method: as §1

| SMILES | odorant receptor agonist call |
| --- | --- |
| CCCCCCCCCO | inactive |
| CCCCC(C)=O | inactive |
| CCOC(=O)C(C)C | inactive |
| CCCCCCCCC(=O)O | inactive |
| CC(=O)OCC=C(C)C | inactive |
| CCCCCC(=O)CC | inactive |
| CCCCCCCCCC(=O)[O-].[H+] | inactive |
| CCCCCCCCS | inactive |
| C=CCOC(=O)CCCCCC | inactive |
| CCCCCCO | inactive |
| CCCCCCCCO | inactive |
| CCCCCCCCCCO | inactive |
| CCC(=O)C(=O)CC | inactive |
| CCCCCCCO | inactive |
| O=C1Cc2ccccc2O1 | inactive |
| CCCCC(=O)O | inactive |
| CCCCCC=O | inactive |
| O=C(c1ccccc1)c1ccccc1 | inactive |

Biological target: UniProt Q9R0K2
Conditions: stereoisomer not certain
Summary of the method: as §1

Sequence of UniProt Q9R0K2 (Q9R0K2 as listed by the source): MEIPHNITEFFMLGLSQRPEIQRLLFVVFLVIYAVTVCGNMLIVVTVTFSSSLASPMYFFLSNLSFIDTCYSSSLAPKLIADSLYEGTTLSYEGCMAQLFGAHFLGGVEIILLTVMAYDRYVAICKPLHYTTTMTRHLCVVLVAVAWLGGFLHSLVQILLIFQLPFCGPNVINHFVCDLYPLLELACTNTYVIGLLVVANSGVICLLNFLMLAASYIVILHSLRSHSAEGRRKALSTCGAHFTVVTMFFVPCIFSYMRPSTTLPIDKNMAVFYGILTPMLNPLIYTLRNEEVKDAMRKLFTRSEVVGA

| SMILES | odorant receptor agonist call |
| --- | --- |
| CCCCCCCCCO | inactive |
| CCCCC(C)=O | inactive |
| CCOC(=O)C(C)C | inactive |
| CCCCCCCCC(=O)O | inactive |
| CC(=O)OCC=C(C)C | inactive |
| CCCCCC(=O)CC | inactive |
| CCCCCCCCCC(=O)[O-].[H+] | inactive |
| CCCCCCCCS | inactive |
| C=CCOC(=O)CCCCCC | inactive |
| CCCCCCO | inactive |
| CCCCCCCCO | inactive |
| CCCCCCCCCCO | inactive |
| CCC(=O)C(=O)CC | inactive |
| CCCCCCCO | inactive |
| O=C1Cc2ccccc2O1 | inactive |
| CCCCC(=O)O | inactive |
| CCCCCC=O | inactive |
| O=C(c1ccccc1)c1ccccc1 | inactive |

Biological target: T5, UniProt Q9WU86
T5 sequence (whole entry): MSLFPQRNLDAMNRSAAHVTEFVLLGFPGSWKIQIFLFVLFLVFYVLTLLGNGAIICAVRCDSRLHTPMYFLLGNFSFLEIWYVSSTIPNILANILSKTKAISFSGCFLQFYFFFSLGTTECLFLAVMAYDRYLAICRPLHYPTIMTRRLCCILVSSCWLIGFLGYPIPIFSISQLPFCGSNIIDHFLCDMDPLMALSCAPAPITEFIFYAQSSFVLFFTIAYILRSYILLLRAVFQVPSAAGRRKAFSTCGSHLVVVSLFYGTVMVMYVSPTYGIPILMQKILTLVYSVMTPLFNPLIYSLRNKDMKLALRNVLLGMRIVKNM
Conditions: stereoisomer not certain
Summary of the method: as §1

| SMILES | odorant receptor agonist call |
| --- | --- |
| CCCCCCCCCO | inactive |
| CCCCC(C)=O | inactive |
| CCOC(=O)C(C)C | inactive |
| CCCCCCCCC(=O)O | inactive |
| CC(=O)OCC=C(C)C | inactive |
| CCCCCC(=O)CC | inactive |
| CCCCCCCCCC(=O)[O-].[H+] | inactive |
| CCCCCCCCS | inactive |
| C=CCOC(=O)CCCCCC | inactive |
| CCCCCCO | inactive |
| CCCCCCCCO | inactive |
| CCCCCCCCCCO | inactive |
| CCC(=O)C(=O)CC | inactive |
| CCCCCCCO | inactive |
| O=C1Cc2ccccc2O1 | inactive |
| CCCCC(=O)O | inactive |
| CCCCCC=O | inactive |
| O=C(c1ccccc1)c1ccccc1 | inactive |

Biological target: T6, UniProt Q9WU94
T6 sequence (whole entry): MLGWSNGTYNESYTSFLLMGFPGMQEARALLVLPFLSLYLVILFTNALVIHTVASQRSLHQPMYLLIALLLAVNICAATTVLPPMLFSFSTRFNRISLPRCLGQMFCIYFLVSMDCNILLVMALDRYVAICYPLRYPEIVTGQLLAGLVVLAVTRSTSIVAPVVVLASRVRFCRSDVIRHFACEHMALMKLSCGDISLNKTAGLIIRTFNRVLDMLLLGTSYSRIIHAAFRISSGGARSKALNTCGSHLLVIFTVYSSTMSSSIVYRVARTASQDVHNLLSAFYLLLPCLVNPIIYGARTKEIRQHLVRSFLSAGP
Conditions: stereoisomer not certain
Summary of the method: as §1

| SMILES | odorant receptor agonist call |
| --- | --- |
| CCCCCCCCCO | inactive |
| CCCCCCCCC(=O)O | inactive |
| O=C([O-])CCCCCCCC(=O)[O-].[H+].[H+] | active |
| CCCCCCCCCC(=O)[O-].[H+] | inactive |
| O=C([O-])CCCCCCC(=O)[O-].[H+].[H+] | inactive |
| CCCCCCO | inactive |
| CCCCCCCCO | inactive |
| CCCCC=O | inactive |
| CCCCCCCO | inactive |
| CCCCC(=O)O | inactive |
| O=C(O)CCCCCBr | inactive |

Biological target: T7, UniProt Q9WVD7
T7 sequence (whole entry): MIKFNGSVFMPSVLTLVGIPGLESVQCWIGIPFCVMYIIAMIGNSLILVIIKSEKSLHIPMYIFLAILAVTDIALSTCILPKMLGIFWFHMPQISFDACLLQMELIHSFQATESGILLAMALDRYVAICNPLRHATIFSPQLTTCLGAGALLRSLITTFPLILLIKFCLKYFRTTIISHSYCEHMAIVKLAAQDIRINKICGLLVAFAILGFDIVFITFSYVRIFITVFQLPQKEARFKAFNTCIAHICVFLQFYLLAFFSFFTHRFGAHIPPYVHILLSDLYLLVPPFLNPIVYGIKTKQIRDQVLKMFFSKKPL
Conditions: stereoisomer not certain
Summary of the method: as §1

| SMILES | odorant receptor agonist call |
| --- | --- |
| CCCCCCCCCO | active |
| CCCCCCCCC(=O)O | active |
| O=C([O-])CCCCCCCC(=O)[O-].[H+].[H+] | inactive |
| O=C([O-])CCCCCCC(=O)[O-].[H+].[H+] | inactive |
| CCCCCCO | inactive |
| CCCCCCCCO | active |
| CCCCCCCO | inactive |
| CCCCC(=O)O | inactive |
| O=C(O)CCCCCBr | active |
